≈ marks a conversion by molar mass, not a printed value. Calls of active or inactive are those of the source. The calls are words filed in the database; no cut-off is given here.
Test system: Bacillus cereus
Assay: Bactericidal activity against Bacillus cereus ATCC 14579 after 24 hrs
Type: functional
Details: ATCC 14579, 24 h, read-out: MBC99.9
Summary of the method: (§1)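 MBC determined by a standard MBC protocol alongside the MIC, with values in µg/mL. Gentamycin sulfate and ampicillin were the references.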
With `O=Cc1cn(-c2nc(-c3cc4cc(Cl)cc(Cl)c4oc3=O)cs2)nc1-c1ccccc1` the MBC was 175 µg/mL (≈ 374 µM). For `O=Cc1cn(-c2nc(-c3cc4cc(Br)ccc4oc3=O)cs2)nc1-c1ccccc1`, the MBC was 260 µg/mL (≈ 544 µM).

Test system: Klebsiella pneumoniae
Assay: Antibacterial activity against Klebsiella pneumoniae ATCC 43816 assessed as growth inhibition at 100 ug/ml after 24 hrs by agar well diffusion method
Type: functional
Details: not given
Summary of the method: (§2)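 Agar well diffusion. Compounds were tested at 10, 20, 100, 200 and 300 µg/mL, and the zone of inhibition was measured in mm. Gentamycin sulfate was the reference drug.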
With `O=Cc1cn(-c2nc(-c3cc4cc(Cl)cc(Cl)c4oc3=O)cs2)nc1-c1ccccc1` the “growth inhibition (GI)” value was “Active”. With `O=Cc1cn(-c2nc(-c3cc4cc(Br)ccc4oc3=O)cs2)nc1-c1ccccc1` the “growth inhibition (GI)” value was “Active”.

Test system: MCF7
Assay: Anticancer activity against human MCF7 cells assessed as cell viability after 48 hrs by MTT assay
Type: functional, cell-based
Details: MCF7, 48 h
Summary of the method: (§3)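 MTT cytotoxicity assay in human DU-145 prostate, MCF-7 breast and HeLa cervical cancer cell lines. Doxorubicin was the reference drug.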
`O=Cc1cn(-c2nc(-c3cc4cc(Cl)cc(Cl)c4oc3=O)cs2)nc1-c1ccccc1` gave an IC50 of 76.3 µM. Work on `O=Cc1cn(-c2nc(-c3cc4cc(Br)ccc4oc3=O)cs2)nc1-c1ccccc1` yielded an IC50 of 18.2 µM.

Test system: Proteus vulgaris
Assay: Antibacterial activity against Proteus vulgaris ATCC 13315 assessed as growth inhibition at 100 ug/ml after 24 hrs by agar well diffusion method
Type: functional
Details: not given
Summary of the method: as §2
For `O=Cc1cn(-c2nc(-c3cc4cc(Cl)cc(Cl)c4oc3=O)cs2)nc1-c1ccccc1`, the “growth inhibition (GI)” value was “Active”. In the case of `O=Cc1cn(-c2nc(-c3cc4cc(Br)ccc4oc3=O)cs2)nc1-c1ccccc1`, the “growth inhibition (GI)” value is reported as “Active”.

Test system: not listed separately
Assay: n-Octanol-phosphate buffer partition coefficient, log P of the compound at pH 7.4 after 30 mins by shake flask method
Type: physicochemical
Details: not given
Summary of the method: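 Shake-flask partition between n-octanol and 50 mM phosphate buffer, pH 7.4. P calculated and expressed as logP.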
`O=Cc1cn(-c2nc(-c3cc4cc(Br)ccc4oc3=O)cs2)nc1-c1ccccc1` showed a logD at 0.5 h of 3.3.

Test system: Staphylococcus aureus
Assay: Antibacterial activity against methicillin-resistant Staphylococcus aureus NCTC 13616 after 24 hrs by microtiter plate method
Type: functional
Details: NCTC 13616, 24 h
With `O=Cc1cn(-c2nc(-c3cc4cc(Cl)cc(Cl)c4oc3=O)cs2)nc1-c1ccccc1` the MIC was 115 µg/mL (≈ 246 µM). Work on `O=Cc1cn(-c2nc(-c3cc4cc(Br)ccc4oc3=O)cs2)nc1-c1ccccc1` yielded an MIC of 116 µg/mL (≈ 243 µM).

Test system: Staphylococcus aureus
Assay: Antibacterial activity against methicillin-resistant Staphylococcus aureus NCTC 13616 assessed as growth inhibition at 100 ug/ml after 24 hrs by agar well diffusion method
Type: functional, organism-based
Details: not given
Summary of the method: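 Agar well diffusion assay with compounds applied to wells at several concentrations, including the 100 level reported here. The zone of inhibition was measured in mm. Gentamycin sulfate was the standard drug.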
In the case of `O=Cc1cn(-c2nc(-c3cc4cc(Cl)cc(Cl)c4oc3=O)cs2)nc1-c1ccccc1`, the “growth inhibition (GI)” value is reported as “Active”. With `O=Cc1cn(-c2nc(-c3cc4cc(Br)ccc4oc3=O)cs2)nc1-c1ccccc1` the “growth inhibition (GI)” value was “Active”.

Test system: Proteus vulgaris
Assay: Bactericidal activity against Proteus vulgaris ATCC 13315 after 24 hrs
Type: functional
Details: ATCC 13315, 24 h, read-out: MBC99.9
Summary of the method: as §1
In the case of `O=Cc1cn(-c2nc(-c3cc4cc(Cl)cc(Cl)c4oc3=O)cs2)nc1-c1ccccc1`, the MBC is reported as 260 µg/mL (≈ 555 µM). In the case of `O=Cc1cn(-c2nc(-c3cc4cc(Br)ccc4oc3=O)cs2)nc1-c1ccccc1`, the MBC is reported as 250 µg/mL (≈ 523 µM).

Test system: Klebsiella pneumoniae
Assay: Bactericidal activity against Klebsiella pneumoniae ATCC 43816 after 24 hrs
Type: functional
Details: ATCC 43816, 24 h, read-out: MBC99.9
Summary of the method: as §1
Compound `O=Cc1cn(-c2nc(-c3cc4cc(Cl)cc(Cl)c4oc3=O)cs2)nc1-c1ccccc1` has an MBC of 175 µg/mL (≈ 374 µM). Work on `O=Cc1cn(-c2nc(-c3cc4cc(Br)ccc4oc3=O)cs2)nc1-c1ccccc1` yielded an MBC of 175 µg/mL (≈ 366 µM).

Test system: HeLa
Assay: Anticancer activity against human HeLa cells assessed as cell viability after 48 hrs by MTT assay
Type: functional, cell-based
Details: not given
Summary of the method: as §3
With `O=Cc1cn(-c2nc(-c3cc4cc(Cl)cc(Cl)c4oc3=O)cs2)nc1-c1ccccc1` the IC50 was 13.8 µM. `O=Cc1cn(-c2nc(-c3cc4cc(Br)ccc4oc3=O)cs2)nc1-c1ccccc1` gave an IC50 of 11 µM.

Test system: Bacillus spizizenii
Assay: Antibacterial activity against Bacillus subtilis ATCC 6633 after 24 hrs by microtiter plate method
Type: functional
Details: ATCC 6633, 24 h
Summary of the method: (§4)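 Test concentrations reported in µg/mL. Gentamycin sulfate and ampicillin were the reference drugs.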
For `O=Cc1cn(-c2nc(-c3cc4cc(Cl)cc(Cl)c4oc3=O)cs2)nc1-c1ccccc1`, the MIC was 123 µg/mL (≈ 263 µM). Work on `O=Cc1cn(-c2nc(-c3cc4cc(Br)ccc4oc3=O)cs2)nc1-c1ccccc1` yielded an MIC of 125 µg/mL (≈ 261 µM).

Test system: Bacillus spizizenii
Assay: Bactericidal activity against Bacillus subtilis ATCC 6633 after 24 hrs
Type: functional
Details: ATCC 6633, 24 h, read-out: MBC99.9
Summary of the method: as §1
Compound `O=Cc1cn(-c2nc(-c3cc4cc(Cl)cc(Cl)c4oc3=O)cs2)nc1-c1ccccc1` has an MBC of 250 µg/mL (≈ 534 µM). Compound `O=Cc1cn(-c2nc(-c3cc4cc(Br)ccc4oc3=O)cs2)nc1-c1ccccc1` has an MBC of 250 µg/mL (≈ 523 µM).

Test system: Klebsiella pneumoniae
Assay: Antibacterial activity against Klebsiella pneumoniae ATCC 43816 after 24 hrs by microtiter plate method
Type: functional
Details: ATCC 43816, 24 h
Summary of the method: as §4
With `O=Cc1cn(-c2nc(-c3cc4cc(Cl)cc(Cl)c4oc3=O)cs2)nc1-c1ccccc1` the MIC was 118 µg/mL (≈ 252 µM). For `O=Cc1cn(-c2nc(-c3cc4cc(Br)ccc4oc3=O)cs2)nc1-c1ccccc1`, the MIC was 117 µg/mL (≈ 244 µM).

Test system: Escherichia coli
Assay: Antibacterial activity against Escherichia coli ATCC 8739 after 24 hrs by microtiter plate method
Type: functional
Details: ATCC 8739, 24 h
Summary of the method: as §4
`O=Cc1cn(-c2nc(-c3cc4cc(Cl)cc(Cl)c4oc3=O)cs2)nc1-c1ccccc1` showed an MIC of 120 µg/mL (≈ 255 µM). With `O=Cc1cn(-c2nc(-c3cc4cc(Br)ccc4oc3=O)cs2)nc1-c1ccccc1` the MIC was 118 µg/mL (≈ 247 µM).

Test system: Escherichia coli
Assay: Antibacterial activity against Escherichia coli ATCC 8739 assessed as growth inhibition at 100 ug/ml after 24 hrs by agar well diffusion method
Type: functional
Details: not given
Summary of the method: as §2
With `O=Cc1cn(-c2nc(-c3cc4cc(Cl)cc(Cl)c4oc3=O)cs2)nc1-c1ccccc1` the “growth inhibition (GI)” value was “Active”. In the case of `O=Cc1cn(-c2nc(-c3cc4cc(Br)ccc4oc3=O)cs2)nc1-c1ccccc1`, the “growth inhibition (GI)” value is reported as “Active”.

Test system: Bacillus spizizenii
Assay: Antibacterial activity against Bacillus subtilis ATCC 6633 assessed as growth inhibition at 100 ug/ml after 24 hrs by agar well diffusion method
Type: functional, organism-based
Details: not given
Summary of the method: as §2
With `O=Cc1cn(-c2nc(-c3cc4cc(Cl)cc(Cl)c4oc3=O)cs2)nc1-c1ccccc1` the “growth inhibition (GI)” value was “Active”. With `O=Cc1cn(-c2nc(-c3cc4cc(Br)ccc4oc3=O)cs2)nc1-c1ccccc1` the “growth inhibition (GI)” value was “Active”.

Test system: Proteus vulgaris
Assay: Antibacterial activity against Proteus vulgaris ATCC 13315 after 24 hrs by microtiter plate method
Type: functional
Details: ATCC 13315, 24 h
Summary of the method: as §4
Compound `O=Cc1cn(-c2nc(-c3cc4cc(Cl)cc(Cl)c4oc3=O)cs2)nc1-c1ccccc1` has an MIC of 132 µg/mL (≈ 281 µM). With `O=Cc1cn(-c2nc(-c3cc4cc(Br)ccc4oc3=O)cs2)nc1-c1ccccc1` the MIC was 124 µg/mL (≈ 259 µM).

Test system: Escherichia coli
Assay: Bactericidal activity against Escherichia coli ATCC 8739 after 24 hrs
Type: functional
Details: ATCC 8739, 24 h, read-out: MBC99.9
Summary of the method: as §1
In the case of `O=Cc1cn(-c2nc(-c3cc4cc(Cl)cc(Cl)c4oc3=O)cs2)nc1-c1ccccc1`, the MBC is reported as 240 µg/mL (≈ 512 µM). `O=Cc1cn(-c2nc(-c3cc4cc(Br)ccc4oc3=O)cs2)nc1-c1ccccc1` showed an MBC of 240 µg/mL (≈ 502 µM).

Test system: not listed separately
Assay: Anticancer activity against human DU145 cells assessed as cell viability after 48 hrs by MTT assay
Type: functional, cell-based
Details: DU-145, 48 h
Summary of the method: as §3
In the case of `O=Cc1cn(-c2nc(-c3cc4cc(Cl)cc(Cl)c4oc3=O)cs2)nc1-c1ccccc1`, the IC50 is reported as 41.1 µM. For `O=Cc1cn(-c2nc(-c3cc4cc(Br)ccc4oc3=O)cs2)nc1-c1ccccc1`, the IC50 was 35 µM.

Test system: Bacillus cereus
Assay: Antibacterial activity against Bacillus cereus ATCC 14579 assessed as growth inhibition at 100 ug/ml after 24 hrs by agar well diffusion method
Type: functional
Details: not given
Summary of the method: as §2
For `O=Cc1cn(-c2nc(-c3cc4cc(Cl)cc(Cl)c4oc3=O)cs2)nc1-c1ccccc1`, the “growth inhibition (GI)” value was “Active”. For `O=Cc1cn(-c2nc(-c3cc4cc(Br)ccc4oc3=O)cs2)nc1-c1ccccc1`, the “growth inhibition (GI)” value was “Active”.

Test system: Bacillus cereus
Assay: Antibacterial activity against Bacillus cereus ATCC 14579 after 24 hrs by microtiter plate method
Type: functional
Details: ATCC 14579, 24 h
Summary of the method: as §4
With `O=Cc1cn(-c2nc(-c3cc4cc(Cl)cc(Cl)c4oc3=O)cs2)nc1-c1ccccc1` the MIC was 117 µg/mL (≈ 250 µM). Work on `O=Cc1cn(-c2nc(-c3cc4cc(Br)ccc4oc3=O)cs2)nc1-c1ccccc1` yielded an MIC of 129 µg/mL (≈ 270 µM).

Target: T1, Cytochrome P450 2A6 (Homo sapiens, UniProt P11509)
T1 sequence (P11509 whole entry): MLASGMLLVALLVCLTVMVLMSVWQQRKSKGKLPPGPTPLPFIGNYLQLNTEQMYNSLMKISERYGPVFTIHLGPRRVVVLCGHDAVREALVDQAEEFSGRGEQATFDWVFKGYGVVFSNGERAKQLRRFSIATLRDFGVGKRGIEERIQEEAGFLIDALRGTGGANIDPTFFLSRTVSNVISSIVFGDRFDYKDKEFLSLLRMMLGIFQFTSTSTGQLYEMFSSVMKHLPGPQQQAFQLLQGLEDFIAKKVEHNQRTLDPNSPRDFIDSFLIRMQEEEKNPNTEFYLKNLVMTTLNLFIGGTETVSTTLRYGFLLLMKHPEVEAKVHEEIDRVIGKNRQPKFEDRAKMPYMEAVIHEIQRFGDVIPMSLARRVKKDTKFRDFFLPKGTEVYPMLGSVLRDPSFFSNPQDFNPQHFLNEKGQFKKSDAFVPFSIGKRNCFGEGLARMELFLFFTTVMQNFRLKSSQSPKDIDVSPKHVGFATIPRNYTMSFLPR
Assay: Inhibition of human microsomal CYP2A6
Type: ADME
Details: not given
With `O=Cc1cn(-c2nc(-c3cc4cc(Cl)cc(Cl)c4oc3=O)cs2)nc1-c1ccccc1` the Ki was 0.00307 µM. `O=Cc1cn(-c2nc(-c3cc4cc(Br)ccc4oc3=O)cs2)nc1-c1ccccc1` showed a Ki of 0.00602 µM.

Test system: Staphylococcus aureus
Assay: Bactericidal activity against methicillin-resistant Staphylococcus aureus NCTC 13616 after 24 hrs
Type: functional
Details: NCTC 13616, 24 h, read-out: MBC99.9
Summary of the method: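 MBC determined by a standard MBC protocol run alongside the MIC determination. Gentamycin sulfate and ampicillin served as reference drugs.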
`O=Cc1cn(-c2nc(-c3cc4cc(Cl)cc(Cl)c4oc3=O)cs2)nc1-c1ccccc1` showed an MBC of 175 µg/mL (≈ 374 µM). Work on `O=Cc1cn(-c2nc(-c3cc4cc(Br)ccc4oc3=O)cs2)nc1-c1ccccc1` yielded an MBC of 175 µg/mL (≈ 366 µM).

Source: ChEMBL document CHEMBL3739273, “Synthesis, biological activity evaluation and molecular docking studies of novel coumarin substituted thiazolyl-3-aryl-pyrazole-4-carbaldehydes” (Bioorg Med Chem Lett, 2015)
